Assay outcomes as filed in PubChem.
Cneo AK release = Cryptococcus neoformans lysis via adenylate kinase release; hit rate 0.2% among 360,000; C. neoformans lysis, adenylate kinase release luminescence, 4 h; normalised: neutral wells 0, clomiphene wells 100; lysis activity, % at 15 µM;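 active = mean lysis activity across replicates of at least 80%, whatever share of replicates individually reach that level; inactive = mean lysis activity below 80%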
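Assay system: log-phase C. neoformans yeast / Quantity: yeast cell density of 5 × 10^6 cells/mL / Medium: fresh YPD growth medium / Compound: single dose / Timing: static 4 h at 37 °C with compound, 1 h detection / Measured by: adenylate kinase release luminescence / Read-out: lysis from increased AK signal / Benchmarks: Clomiphene as positive lysis control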
C2C12 statin = suppression of simvastatin myotoxicity; C2C12 myotubes + simvastatin, ATP luminescence, 48 h; scaled: DMSO 0, geranylgeraniol control 100; rescue of ATP level, % at 7.49 µM; hit rate 0.78% among 330,000; AID 602340;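 active = mean ATP rescue above about 67%, or every replicate alone reaching that limit, limit read from the data, passing the limit was not always enough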;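 also: myotubes were challenged with 10 µM simvastatin during compound exposure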
Mot1-301 SUMO = blocks SUMOylation pathway, rescuing yeast Mot1-301 growth; S. cerevisiae Mot1-301 growth rescue, ATP luminescence, 38.5C; percent above DMSO median, 100 means doubled; growth rescue, % at 18.8 µM; hit rate 1% among 320,000; AID 2716;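 active = every valid replicate shows activation above 250% relative to neutral control wells; inactive = the rest, any valid replicate at or below 250%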;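 also: OY570 slx delta 5 strain wells were the positive control but not used for scaling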
Yeast Mot1 SUMO = yeast SUMO pathway inhibition in dose response | growth activity, percent, % at 42 µM | 2,300 tested, under 10 active | AID 493004 | shares compounds with Mot1-301 SUMO | S. cerevisiae Mot1-301 galactose growth, ATP luminescence, 24 h; -100 = growth of slx-deleted rescue strain;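 active = Signal drops as the depositor expects, and the fitted half-maximal dose is no more than ten times the top valid tested dose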;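 also: more negative values mean stronger growth rescue toward the control strain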
Active calls of the source: *; x = no result given; + = active, no number; ! = not active in a repeat. Most compounds without a hit are left out; they make up all but 1.5% or so of the library.

SMILES	Cneo AK release	C2C12 statin	Mot1-301 SUMO	Yeast Mot1 SUMO
CCOc1ccc(-c2nc3n(c(=O)c2C#N)CCS3)cc1	x	-5.9	438.6*	0.3
Cc1noc(C)c1NC(=O)Nc1ccc2c(c1)C(=O)N([C@H](C)CO)C[C@@H](C)[C@H](CN(C)S(=O)(=O)c1c(C)noc1C)OCCCC[C@@H](C)O2	-0.4	48.8	x	x
COc1ccc(S(=O)(=O)N2CCOCC2)cc1C(C)C	-0.3	10.0	-7.6	x
O=C(NC1Cc2ccccc2C1)[C@@H]1[C@@H](CO)[C@@H]2Cn3c(cccc3=O)[C@@H]2N1C(=O)C1CC1	3.5	3.6	x	x
CCOc1ccccc1NC(=O)c1ccc2c(c1)C(=O)N(CC(C)C)C2=O	1.4	-4.3	550.9*	1.3
COCCn1c(SCc2ccc(Cl)cc2)nc2c1c(=O)[nH]c(=O)n2C	4.0	x	+	-0.1
CC(C)[N+]1(C)[C@@H]2CC[C@@H]1CC(OC(=O)C(CO)c1ccccc1)C2 (some centres not stated)	4.7	-4.3	371.2*	0.0
C/C=C/c1ccc([C@H]2[C@H]3CN(S(=O)(=O)c4cccs4)CCCCN3[C@H]2CO)cc1	-0.5	x	x	x
COCCNC(=O)C[C@H]1C[C@H]2c3cc(NC(=O)C4CCC4)ccc3O[C@H]2[C@H](CO)O1	-14.0	-7.4	x	x
C[C@H]1CN([C@@H](C)CO)C(=O)Cc2cc(NC(=O)C3CCCCC3)ccc2O[C@@H]1CN(C)Cc1ccc(-c2ccccc2)cc1	1.0	23.4	x	x
O=C(Nc1ccc2c(c1)N(S(=O)(=O)c1cccs1)CCC2)c1c(F)cccc1Cl	0.9	-14.7	-3.1	x
Cc1noc(C)c1S(=O)(=O)Nc1cccc2c1O[C@H](CN(C)Cc1ccncc1)[C@H](C)CN([C@@H](C)CO)C2=O	-0.1	x	x	x
COCCNS(=O)(=O)c1cc(C(=O)O)ccc1OC	x	x	60.6	x
COc1ccc(S(=O)(=O)Nc2ccc3c(c2)CC(=O)N([C@@H](C)CO)C[C@H](C)[C@H](CN(C)Cc2ccccc2)O3)cc1	-5.7	53.6	x	x
COc1ccccc1C(=O)O/N=C(\N)c1ccccn1	x	-13.0	-11.1	x
COc1ccccc1NC(=O)N[C@@H]1CC[C@H](CCNC(=O)Cc2ccccn2)O[C@@H]1CO	-0.5	-4.2	x	x
C[C@H](CO)N1C[C@H](C)[C@H](CN(C)Cc2ccc(Cl)c(Cl)c2)Oc2ccc(NC(=O)c3ccncc3)cc2CC1=O	0.0	13.3	x	x
O=C(NCC[C@@H]1CC[C@H](NC(=O)C2CC2)[C@H](CO)O1)c1ccc(F)cc1	-8.3	-2.9	x	x
O=[N+]([O-])c1cncc([N+](=O)[O-])c1Nc1ccccc1Cl	-3.1	27.9	813.4*	-0.2
COc1ccc(NC(=O)C(c2ccccc2)N2CCN(c3ccccn3)CC2)cc1Cl (configuration not stated)	x	x	754.7*	0.5
COc1cccc(NC(=O)N[C@@H]2C=C[C@@H](CC(=O)N3CCCCC3)O[C@H]2CO)c1	45.0	2.0	x	x
CCCC(CCC)C(=O)OC1C[C@H]2CC[C@@H](C1)[N+]2(C)C (some centres not stated)	-0.7	5.2	22.9	x
COc1ccc(S(=O)(=O)NCc2cccnc2)cc1C(=O)NC1CCCCC1	1.1	4.0	-10.1	x
Cn1c2ccccc2c2cc(C(=O)NNC(=O)CCl)sc21	x	x	-5.4	x
CCN(Cc1ccccc1)Cc1ccc(OCc2ccccc2)c(OC)c1	3.6	-9.5	365.4*	-0.5
SMILES	Cneo AK release	C2C12 statin	Mot1-301 SUMO	Yeast Mot1 SUMO
O=C(NCc1ccc(F)cc1)[C@@H]1[C@@H](CO)[C@@H]2Cn3c(cccc3=O)[C@@H]2N1C(=O)C1CC1	-2.9	24.6	x	x
C[C@H](CO)N1C[C@H](C)[C@H](CN(C)C(=O)Cc2ccccn2)Oc2ncc(-c3ccncc3)cc2C1=O	2.0	-8.8	x	x
Cc1noc(C)c1S(=O)(=O)Nc1ccc2c(c1)C(=O)N([C@H](C)CO)C[C@H](C)[C@@H](CN(C)C(=O)NC1CCCCC1)OCCCC[C@H](C)O2	0.7	-39.5	x	x
CCOC(=O)c1c(NC(=O)CSc2nc3c(c(=O)n(C)c(=O)n3C)n2C(C)C)sc(C)c1C	-0.3	2.8	-8.6	x
Cc1cc(C)cc(C(=O)NC(CC(N)=O)c2ccc(NCCN3CCOCC3)c([N+](=O)[O-])c2)c1 (configuration not stated)	-1.4	-1.2	644.2*	1.1
Cc1noc(C)c1NC(=O)N[C@@H]1CC[C@@H](CCNC(=O)C2CCC2)O[C@H]1CO	-1.1	3.7	x	x
C[C@H](CO)N1C[C@H](C)[C@@H](CN(C)Cc2ccc(C(F)(F)F)cc2)Oc2ccc(NC(=O)Cc3cn(C)c4ccccc34)cc2C1=O	32.5	33.7	x	x
C[C@@H]1CN([C@H](C)CO)S(=O)(=O)c2ccc(-c3cccc(F)c3)cc2O[C@@H]1CN(C)CC1CC1	4.8	-47.2	x	x
COc1ccc(NC(=O)Nc2ccc3c(c2)C(=O)N([C@@H](C)CO)C[C@@H](C)[C@@H](CN(C)C(=O)CCCN(C)C)OCCCC[C@H](C)O3)cc1	0.1	x	x	x
O=C(C1CC1)N1CCCCN2[C@H](CO)[C@@H](c3ccc(C#CC4(O)CCCC4)cc3)[C@H]2C1	2.7	x	x	x
N#CC1=C(N)Oc2c(ccc3ccccc23)C1c1cccs1 (configuration not stated)	x	x	508.2*	0.7
NNc1nc2sc3c(c2c(=O)n1-c1ccccc1)CCCC3	x	-1.4	638.7*	0.4
Cc1ccccc1OCc1nc2ccccc2c(=O)n1/N=C/c1cn[nH]c1-c1ccc(Br)cc1	x	x	14.6	x
COc1ccccc1OCCCn1cc(C#N)c2ccccc21	-0.1	-3.3	832.2*	-0.2
CCN1C(=O)c2cccc3c(S(=O)(=O)N(C)C)ccc1c23	-2.3	5.5	x	x
COc1ccc(NC(=O)CN(C)C(=O)/C=C/c2cn(-c3ccccc3)nc2-c2ccc(C)cc2)cc1	0.9	-5.5	514.9*	-0.3
CC(C)=CC(=O)N1CCCC(N2CCN(c3ccc(F)cc3)CC2)C1 (configuration not stated)	0.6	-4.7	+	-0.7
Cc1ccc(NC(=O)Cn2cccc2)c(Br)c1	-1.3	3.3	23.5	x
CO[C@H](CN(C)C(=O)c1ccccc1F)[C@H](C)CN([C@H](C)CO)S(=O)(=O)c1ccc(C)cc1	2.7	4.9	x	x
O=C(O)/C=C/c1cccnc1	-0.5	3.8	399.5*	-0.1
COCCn1c(C)cc(C(=O)CN2C(=O)NC3(CCCCCCC3)C2=O)c1C	4.0	19.1	667.4*	0.1
CC(=O)Nc1ccc(C(=O)NCCCOC(C)C)cc1	3.0	0.6	797.6*	0.1
COc1cccc(C(=O)Nc2ccc3c(c2)OC[C@@H](C)NC[C@@H](C)[C@H](OC)CN(C)C3=O)c1	1.9	19.9	x	x
Cc1ccc(S(=O)(=O)N(C)C[C@H]2Oc3ccc(NC(=O)CCN4CCOCC4)cc3C(=O)N([C@H](C)CO)C[C@@H]2C)cc1	-1.5	10.5	x	x
Cc1ccc(S(=O)(=O)Nc2ccc3c(c2)C(=O)N([C@H](C)CO)C[C@@H](C)[C@@H](CN(C)C(=O)C2CCCCC2)OCCCC[C@@H](C)O3)cc1	2.0	x	x	x
C[C@@H]1CCCCO[C@H](CN(C)Cc2ccccc2)[C@@H](C)CN([C@@H](C)CO)C(=O)c2cc(NC(=O)Nc3ccccc3)ccc2O1	0.5	x	x	x
Cc1ccc(S(=O)(=O)Cc2ccc(C(=O)N3CCN(c4ccccn4)CC3)o2)cc1	-0.9	1.2	537.2*	-0.2
Cc1ccc(OCCCCN2CCC(C)CC2)cc1	-1.6	-5.0	70.0	x
CC(=O)NC(CC(C)C)C(=O)NC(CO)C(=O)NC(CCC(=O)O)C(=O)NC(C)C(=O)NC(CC(C)C)C(N)=O (configuration not stated)	0.7	0.3	782.3*	0.4
